Results as given in ChEMBL document CHEMBL4219061, “Structure-activity relationships of cryptopleurine analogs with E-ring modifications as anti-hepatitis C virus agents” (Bioorg Med Chem, 2018).
The source made the active and inactive calls. No cut-off for these calls is given here.

Key:
[1] = test system: Hepatitis B virus; assay: Antiviral activity against HBV infected in human HepG2(2.2.15) cells assessed as inhibition of viral DNA level after 6 days by Southern blot analysis; format: functional; conditions: HepG2 2.2.15, 144 h
Method in brief: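 HepG2.2.15 cells (HBV genome integrated; MEME, 10% FCS, kanamycin) seeded ~5 × 10^5 per well and grown 6 days, then given compound for 6 days with fresh medium every other day. Total DNA (20 μg) run on 1% agarose, blotted, hybridized overnight at 65 °C with 32P-labeled full-length HBV probe; read by film or PhosphorImager.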

[2] = target: Heat shock cognate 71 kDa protein (Homo sapiens) (UniProt P11142); assay: Induction of HSC70 chaperone activity in human Huh-luc/neo-ET cells co-transfected with FLAG-tagged CHIP assessed as reduction in HCV RNA NS5A protein expression at 6 nM after 24 hrs; format: cell-based
Sequence of Heat shock cognate 71 kDa protein (Homo sapiens) (P11142 2-646 limits assumed): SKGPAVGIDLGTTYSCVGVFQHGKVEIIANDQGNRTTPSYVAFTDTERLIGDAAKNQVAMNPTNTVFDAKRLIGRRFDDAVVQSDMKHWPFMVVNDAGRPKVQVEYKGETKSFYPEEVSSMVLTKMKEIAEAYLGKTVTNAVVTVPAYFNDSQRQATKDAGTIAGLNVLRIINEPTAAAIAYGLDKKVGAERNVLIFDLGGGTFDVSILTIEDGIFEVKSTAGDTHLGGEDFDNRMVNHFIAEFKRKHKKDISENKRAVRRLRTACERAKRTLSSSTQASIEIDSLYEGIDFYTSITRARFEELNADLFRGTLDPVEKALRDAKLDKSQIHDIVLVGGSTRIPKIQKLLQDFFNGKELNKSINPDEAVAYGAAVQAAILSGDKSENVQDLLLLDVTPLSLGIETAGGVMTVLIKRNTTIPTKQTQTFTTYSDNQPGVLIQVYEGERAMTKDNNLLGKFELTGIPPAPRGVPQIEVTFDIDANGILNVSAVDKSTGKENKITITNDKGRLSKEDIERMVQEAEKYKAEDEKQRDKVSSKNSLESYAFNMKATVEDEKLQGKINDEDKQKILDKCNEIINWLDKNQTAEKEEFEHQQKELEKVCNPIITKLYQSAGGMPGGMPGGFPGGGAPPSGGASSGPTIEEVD
Method in brief: (§1)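 Huh-luc/neo-ET replicon cells (HCV 1b Con1, DMEM, 10% FBS) transiently transfected with FLAG-CHIP plasmid or empty vector, then treated 24 h with compound. HCV RNA, NS3 and NS5A protein levels measured. Representative of more than two independent experiments; two-tailed Student's t-test, p < .05.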

[3] = target: Heat shock cognate 71 kDa protein (Homo sapiens) (UniProt P11142); assay: Induction of HSC70 chaperone activity in human Huh-luc/neo-ET cells assessed as reduction in HCV RNA NS3 protein expression at 6 nM after 24 hrs; format: cell-based; method in brief: as §1
[4] = test system: Huh-luc/neo-ET; assay: Effect on HSC70 expression in human Huh-luc/neo-ET cells at 6 nM measured up to 72 hrs by Western blot analysis
[5] = Cytotoxicity against human Huh-luc/neo-ET cells assessed as cell growth inhibition; format: cell-based
Method in brief: (§2)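 Cell growth measured against DMSO vehicle in HepG2.2.15 cells (MEME, 10% FCS, 50 µg/ml kanamycin) or in Huh-luc/neo-ET cells. IC50 = concentration giving 50% inhibition of cell growth. Mean ± SD of three independent experiments.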

[6] = Effect on […] CHIP expression in human Huh-luc/neo-ET cells at 6 nM after 24 hrs; format: ADME, cell-based; conditions: 0.006 µM
[7] = test system: Hepatitis C virus; assay: Antiviral activity against HCV genotype 1b con1 infected in human Huh-luc/neo-ET cells assessed as inhibition of viral replication after 72 hrs; format: functional, organism-based, Hepacivirus hominis; conditions: isolate Con1, Huh-luc/neo-ET
Method in brief: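 Firefly-luciferase reporter in the Con1 genotype 1b subgenomic replicon used to follow HCV replication in Huh-luc/neo-ET cells, tested without G418 (routinely kept in DMEM, 10% FBS, 1 mM nonessential amino acids, 250 µg/ml G418, 37 °C, 5% CO2). Luciferase read on a plate reader. EC50 = concentration giving 50% inhibition of replication versus DMSO vehicle. Mean ± SD of three independent experiments.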

[8] = test system: HepG2 2.2.15; assay: Cytotoxicity against human HepG2(2.2.15) cells assessed as cell growth inhibition; format: cell-based; method in brief: as §2
[9] = target: Heat shock cognate 71 kDa protein (Homo sapiens) (UniProt P11142); assay: Allosteric regulation of recombinant HSC70 (unknown origin) ATPase activity assessed as increase in ADP production at 10 uM after 10 mins in presence of HCV wild type poly U/UC RNA by HPLC analysis
Method in brief: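 Recombinant Hsc70 (0.25 μM) incubated with compound at 10 μM plus ATP and 0.5 μM HCV wild-type poly U/UC RNA in MOPS buffer pH 7.4 (Mg(OAc)2, KOAc, DTT, BSA), 37 °C, 10 min. Stopped with TCA (15% final), extracted with trichlorotrifluoroethane:trioctylamine, ADP quantified by HPLC against standard curve on same column. Mean ± SD, three experiments.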

[10] = target: Heat shock cognate 71 kDa protein (Homo sapiens) (UniProt P11142); assay: Induction of HSC70 (unknown origin) chaperone activity assessed as reactivation of guanidine-denatured luciferase at 10 uM in presence of human recombinant CHIP by luciferase reporter gene assay
[11] = target: Heat shock cognate 71 kDa protein (Homo sapiens) (UniProt P11142); assay: Induction of HSC70 chaperone activity in human Huh-luc/neo-ET cells assessed as reduction in HCV RNA NS5A protein expression at 6 nM after 24 hrs; format: cell-based; method in brief: as §1
[12] = target: Heat shock cognate 71 kDa protein (Homo sapiens) (UniProt P11142); assay: Displacement of biotinylated-rac-cryptopleurine from recombinant HSC70 (unknown origin) […] by Western blot analysis
Method in brief: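 Biotinylated rac-cryptopleurine loaded overnight at room temperature onto streptavidin resin in 50% DMSO/50% protein-binding buffer (20 mM Hepes pH 7.9, 100 mM NaCl, 0.5% NP-40, 6 mM MgCl2). Resin washed, then incubated 2 h at room temperature with recombinant His-Hsc70 (E. coli BL21(DE3)pLysS, Ni-NTA purified) in 2.5% BSA. Bound Hsc70 eluted with buffer alone or with compound.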

[13] = Therapeutic index, ratio of IC50 for human Huh-luc/neo-ET cells to EC50 for HCV genotype 1b con1; format: toxicity; conditions: Huh-luc/neo-ET cells (HCV genotype 1b con1), read-out: Ratio IC50/EC50
[14] = target: Heat shock cognate 71 kDa protein (Homo sapiens) (UniProt P11142); assay: Induction of HSC70 chaperone activity in human Huh-luc/neo-ET cells co-transfected with FLAG-tagged CHIP assessed as reduction in HCV RNA NS3 protein expression at 6 nM after 24 hrs; format: cell-based; method in brief: as §1
[15] = test system: HepG2 2.2.15; assay: Effect on HSC70 expression in human HepG2(2.2.15) cells at 3 nM measured up to 72 hrs by Western blot analysis; format: functional, cell-based
[16] = target: Heat shock cognate 71 kDa protein (Homo sapiens) (UniProt P11142); assay: Induction of HSC70 chaperone activity in human Huh-luc/neo-ET cells co-transfected with FLAG-tagged CHIP assessed as reduction in HCV RNA NS3 protein expression at 3 nM after 24 hrs; format: cell-based
Method in brief: (§3)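 Huh-luc/neo-ET replicon cells transiently transfected with FLAG-tagged CHIP plasmid or empty vector and treated with compound for 24 h. HCV RNA and NS3 and NS5A protein levels measured. Representative of more than two independent experiments; two-tailed Student's t-test, p < .05.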

[17] = target: Heat shock cognate 71 kDa protein (Homo sapiens) (UniProt P11142); assay: Induction of HSC70 chaperone activity in human Huh-luc/neo-ET cells assessed as reduction in HCV RNA NS3 protein expression at 3 nM after 24 hrs; format: cell-based; method in brief: as §3
[18] = target: Heat shock cognate 71 kDa protein (Homo sapiens) (UniProt P11142); assay: Induction of HSC70 chaperone activity in human Huh-luc/neo-ET cells assessed as reduction in HCV RNA NS5A protein expression at 3 nM after 24 hrs; format: cell-based; method in brief: as §3
[19] = target: Heat shock cognate 71 kDa protein (Homo sapiens) (UniProt P11142); assay: Induction of HSC70 chaperone activity in human Huh-luc/neo-ET cells co-transfected with FLAG-tagged CHIP assessed as reduction in HCV RNA NS5A protein expression at 3 nM after 24 hrs; format: cell-based; method in brief: as §3
[20] = Effect on […] CHIP expression in human Huh-luc/neo-ET cells at 3 nM after 24 hrs; format: ADME, cell-based; conditions: 0.003 µM

| Structure (SMILES) | EC10 [1] | IC50 [5] | EC50 [7] | IC50 [8] | Activity [9] | displacement activity (active/not active) [12] | selectivity ratio [13] | further results |
| --- | --- | --- | --- | --- | --- | --- | --- | --- |
| COc1ccc2c3c(c4cc(OC)c(OC)cc4c2c1)C[C@H]1C[C@H](O)CCN1C3 | > 5.5 nM | 5 nM | 1.4 nM | 49 nM | Active | Active | 3.57 | Activity [2]: Active; Activity [3]: Active; Activity [4]: inactive; Activity [6]: Non-Toxic; Activity [10]: Active; Activity [11]: Active; Activity [14]: Active |
| COc1ccc2c3c(c4cc(OC)c(OC)cc4c2c1)C[C@H]1CN(C2CC2)CN1C3 (racemic) | > 300 nM | 1000 nM | 750 nM | 820 nM |  |  | 1.33 |  |
| COc1ccc2c3c(c4cc(OC)c(OC)cc4c2c1)C[C@H]1CC[C@H](O)CN1C3 (racemic) | > 3000 nM | 3750 nM | 246 nM | 1600 nM | Active | inactive | 15.2 |  |
| COc1ccc2c3c(c4cc(OC)c(OC)cc4c2c1)C[C@H]1CCCCCN1C3 (racemic) | > 1000 nM | 300 nM | 52.3 nM | 2700 nM |  |  | 5.75 |  |
| COc1cc2c3c(c4cc(OC)c(OC)cc4c2cc1OC)[C@H](O)[C@@H]1CCCN1C3 | > 300 nM | 91 nM | 31.5 nM | 98.9 nM |  |  | 2.89 |  |
| COc1ccc2c3c(c4cc(OC)c(OC)cc4c2c1)C[C@H]1CCOCCN1C3 (racemic) | > 300 nM | 120 nM | 16.7 nM | 4000 nM |  |  | 7.19 |  |
| COc1ccc2c3c(c4cc(OC)c(OC)cc4c2c1)C[C@H]1CNCCN1C3 (racemic) | > 500 nM | 1000 nM | 183 nM | 1400 nM |  |  | 5.46 |  |
| COc1ccc2c3c(c4cc(OC)c(OC)cc4c2c1)C[C@H]1CCN(N(C)C)CN1C3 (racemic) | > 900 nM | 4000 nM | 3750 nM | 2400 nM |  |  | 1.07 |  |
| COc1ccc2c3c(c4cc(OC)c(OC)cc4c2c1)C[C@H]1CCCCN1C3 [CRYPTOPLEURINE] | > 30 nM |  |  |  | Active |  |  | Activity [15]: inactive; Activity [10]: Active; Activity [16]: Active; Activity [17]: Active; Activity [18]: Active; Activity [19]: Active; Activity [20]: Non-Toxic |
| COc1ccc2c3c(c4cc(OC)c(OC)cc4c2c1)C[C@H]1CC[C@@H](O)CN1C3 (racemic) | > 25 nM | 21.3 nM | 3 nM | 258 nM | Active | inactive | 7.1 |  |
| COc1ccc2c3c(c4cc(OC)c(OC)cc4c2c1)C[C@H]1CCOCN1C3 (racemic) | > 500 nM | 1000 nM | 651 nM | 1100 nM |  |  | 1.54 |  |
| COc1ccc2c3c(c4cc(OC)c(OC)cc4c2c1)C[C@H]1C[C@@H](O)CCN1C3 (racemic) | > 26 nM | 42.1 nM | 4.9 nM | 134 nM |  | inactive | 8.59 |  |
